# According to ChEMBL document CHEMBL1151712, “Assessment of chemical coverage of kinome space and its implications for kinase drug discovery” (J Med Chem, 2008):
# Experiments:
# [1] = target: STE20-like serine/threonine-protein kinase (Homo sapiens, UniProt Q9H2G2); test: Binding affinity to human SLK
# Outline: (§1)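 Binding-format assay rather than activity assay, run without ATP. Kinases were screened as phage-display fusion proteins, not necessarily in their physiologically relevant state.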
# [2] = target: T1, Tyrosine-protein kinase TXK (Homo sapiens, UniProt P42681); test: Binding affinity to human TXK
# T1 sequence (P42681 whole entry): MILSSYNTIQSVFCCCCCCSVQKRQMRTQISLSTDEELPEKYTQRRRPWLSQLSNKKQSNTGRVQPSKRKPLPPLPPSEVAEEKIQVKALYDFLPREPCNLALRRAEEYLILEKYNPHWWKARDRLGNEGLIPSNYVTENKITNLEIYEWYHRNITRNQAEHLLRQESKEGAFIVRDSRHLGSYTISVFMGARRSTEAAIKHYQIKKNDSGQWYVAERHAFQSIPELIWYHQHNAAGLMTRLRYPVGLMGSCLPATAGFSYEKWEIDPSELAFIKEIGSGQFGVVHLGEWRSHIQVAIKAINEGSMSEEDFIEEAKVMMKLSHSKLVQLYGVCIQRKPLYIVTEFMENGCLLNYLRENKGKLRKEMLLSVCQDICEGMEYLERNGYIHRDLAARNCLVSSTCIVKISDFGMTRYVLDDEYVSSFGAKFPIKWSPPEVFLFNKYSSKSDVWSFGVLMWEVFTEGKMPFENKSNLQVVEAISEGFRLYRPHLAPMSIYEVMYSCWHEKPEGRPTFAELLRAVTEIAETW
# [3] = target: Serine/threonine-protein kinase 16 (Homo sapiens, UniProt O75716); test: Binding affinity to human MPSK1; outline: as §1
# Sequence of Serine/threonine-protein kinase 16 (O75716 whole entry): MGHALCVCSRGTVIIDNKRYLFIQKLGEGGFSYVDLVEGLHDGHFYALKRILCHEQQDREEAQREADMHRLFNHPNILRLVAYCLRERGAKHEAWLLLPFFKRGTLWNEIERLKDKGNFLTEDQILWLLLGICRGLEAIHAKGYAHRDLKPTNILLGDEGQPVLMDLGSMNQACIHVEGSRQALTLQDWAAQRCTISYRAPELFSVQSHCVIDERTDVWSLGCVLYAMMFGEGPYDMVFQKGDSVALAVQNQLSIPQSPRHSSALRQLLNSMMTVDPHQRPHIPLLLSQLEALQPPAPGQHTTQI
# [4] = target: Serine/threonine-protein kinase pim-2 (Homo sapiens, UniProt Q9P1W9); test: Binding affinity to human PIM2; outline: as §1
# [5] = target: Serine/threonine-protein kinase MARK1 (Homo sapiens, UniProt Q9P0L2); test: Binding affinity to human MARK1
# [6] = target: Tyrosine-protein kinase receptor UFO (Homo sapiens, UniProt P30530); test: Binding affinity to human AXL
# Sequence of Tyrosine-protein kinase receptor UFO (P30530 whole entry): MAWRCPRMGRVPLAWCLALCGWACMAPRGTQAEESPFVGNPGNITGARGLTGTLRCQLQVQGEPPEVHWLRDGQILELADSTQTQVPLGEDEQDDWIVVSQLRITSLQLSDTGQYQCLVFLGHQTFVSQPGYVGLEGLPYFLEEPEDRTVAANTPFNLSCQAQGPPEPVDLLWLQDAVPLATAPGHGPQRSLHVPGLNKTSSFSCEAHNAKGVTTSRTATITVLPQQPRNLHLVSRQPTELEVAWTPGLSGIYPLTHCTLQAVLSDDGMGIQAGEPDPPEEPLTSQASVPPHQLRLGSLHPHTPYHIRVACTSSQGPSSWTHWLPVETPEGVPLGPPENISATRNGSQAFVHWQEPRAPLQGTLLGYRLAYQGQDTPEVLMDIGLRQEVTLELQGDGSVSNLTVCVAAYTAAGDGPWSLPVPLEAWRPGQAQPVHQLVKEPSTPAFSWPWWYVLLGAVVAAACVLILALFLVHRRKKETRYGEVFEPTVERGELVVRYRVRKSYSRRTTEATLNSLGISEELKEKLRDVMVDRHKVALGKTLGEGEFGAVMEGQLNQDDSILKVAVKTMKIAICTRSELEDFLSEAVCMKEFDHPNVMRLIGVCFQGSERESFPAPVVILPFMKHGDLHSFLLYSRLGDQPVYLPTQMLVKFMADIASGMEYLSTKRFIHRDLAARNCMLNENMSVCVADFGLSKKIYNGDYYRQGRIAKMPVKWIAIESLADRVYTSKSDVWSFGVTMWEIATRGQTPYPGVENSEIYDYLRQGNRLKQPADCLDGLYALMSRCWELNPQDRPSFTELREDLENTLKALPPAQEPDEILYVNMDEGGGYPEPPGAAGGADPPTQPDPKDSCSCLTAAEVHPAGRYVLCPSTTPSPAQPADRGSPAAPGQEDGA
# [7] = target: Serine/threonine-protein kinase Nek2 (Homo sapiens, UniProt P51955); test: Binding affinity to human NEK2
# Sequence of Serine/threonine-protein kinase Nek2 (P51955 whole entry): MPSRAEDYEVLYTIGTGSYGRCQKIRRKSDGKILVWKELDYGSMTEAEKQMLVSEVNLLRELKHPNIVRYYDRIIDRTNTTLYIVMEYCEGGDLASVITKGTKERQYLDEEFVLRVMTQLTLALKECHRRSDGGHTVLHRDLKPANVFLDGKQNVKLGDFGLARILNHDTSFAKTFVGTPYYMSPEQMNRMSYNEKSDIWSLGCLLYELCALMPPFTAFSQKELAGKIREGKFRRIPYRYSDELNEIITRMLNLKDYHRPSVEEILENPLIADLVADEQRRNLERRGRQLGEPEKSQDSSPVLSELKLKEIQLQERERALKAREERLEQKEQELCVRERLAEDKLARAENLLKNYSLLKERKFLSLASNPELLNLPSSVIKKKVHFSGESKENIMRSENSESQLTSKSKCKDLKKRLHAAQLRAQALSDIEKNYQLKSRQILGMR
# [8] = target: Serine/threonine-protein kinase STK11 (Homo sapiens, UniProt Q15831); test: Binding affinity to human LKB1; outline: as §1
# [9] = target: TRAF2 and NCK-interacting protein kinase (Homo sapiens, UniProt Q9UKE5); test: Binding affinity to human TNIK
# [10] = target: Serine/threonine-protein kinase pim-1 (Homo sapiens, UniProt P11309); test: Binding affinity to human PIM1; outline: as §1
# Sequence of Serine/threonine-protein kinase pim-1 (P11309 whole entry): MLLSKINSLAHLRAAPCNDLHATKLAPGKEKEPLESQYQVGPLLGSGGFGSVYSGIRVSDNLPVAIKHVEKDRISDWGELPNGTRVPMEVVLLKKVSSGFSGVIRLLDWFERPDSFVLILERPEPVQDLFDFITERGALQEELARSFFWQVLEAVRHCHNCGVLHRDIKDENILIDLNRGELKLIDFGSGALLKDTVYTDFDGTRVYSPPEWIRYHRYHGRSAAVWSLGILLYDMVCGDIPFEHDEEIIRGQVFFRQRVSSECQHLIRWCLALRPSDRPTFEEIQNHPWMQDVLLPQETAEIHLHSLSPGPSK
# [11] = target: Serine/threonine-protein kinase 3 (Homo sapiens, UniProt Q13188); test: Binding affinity to human MST2; outline: as §1
# [12] = target: Tyrosine-protein kinase ABL2 (Homo sapiens, UniProt P42684); test: Binding affinity to human ARG; outline: as §1
# Sequence of Tyrosine-protein kinase ABL2 (P42684 whole entry): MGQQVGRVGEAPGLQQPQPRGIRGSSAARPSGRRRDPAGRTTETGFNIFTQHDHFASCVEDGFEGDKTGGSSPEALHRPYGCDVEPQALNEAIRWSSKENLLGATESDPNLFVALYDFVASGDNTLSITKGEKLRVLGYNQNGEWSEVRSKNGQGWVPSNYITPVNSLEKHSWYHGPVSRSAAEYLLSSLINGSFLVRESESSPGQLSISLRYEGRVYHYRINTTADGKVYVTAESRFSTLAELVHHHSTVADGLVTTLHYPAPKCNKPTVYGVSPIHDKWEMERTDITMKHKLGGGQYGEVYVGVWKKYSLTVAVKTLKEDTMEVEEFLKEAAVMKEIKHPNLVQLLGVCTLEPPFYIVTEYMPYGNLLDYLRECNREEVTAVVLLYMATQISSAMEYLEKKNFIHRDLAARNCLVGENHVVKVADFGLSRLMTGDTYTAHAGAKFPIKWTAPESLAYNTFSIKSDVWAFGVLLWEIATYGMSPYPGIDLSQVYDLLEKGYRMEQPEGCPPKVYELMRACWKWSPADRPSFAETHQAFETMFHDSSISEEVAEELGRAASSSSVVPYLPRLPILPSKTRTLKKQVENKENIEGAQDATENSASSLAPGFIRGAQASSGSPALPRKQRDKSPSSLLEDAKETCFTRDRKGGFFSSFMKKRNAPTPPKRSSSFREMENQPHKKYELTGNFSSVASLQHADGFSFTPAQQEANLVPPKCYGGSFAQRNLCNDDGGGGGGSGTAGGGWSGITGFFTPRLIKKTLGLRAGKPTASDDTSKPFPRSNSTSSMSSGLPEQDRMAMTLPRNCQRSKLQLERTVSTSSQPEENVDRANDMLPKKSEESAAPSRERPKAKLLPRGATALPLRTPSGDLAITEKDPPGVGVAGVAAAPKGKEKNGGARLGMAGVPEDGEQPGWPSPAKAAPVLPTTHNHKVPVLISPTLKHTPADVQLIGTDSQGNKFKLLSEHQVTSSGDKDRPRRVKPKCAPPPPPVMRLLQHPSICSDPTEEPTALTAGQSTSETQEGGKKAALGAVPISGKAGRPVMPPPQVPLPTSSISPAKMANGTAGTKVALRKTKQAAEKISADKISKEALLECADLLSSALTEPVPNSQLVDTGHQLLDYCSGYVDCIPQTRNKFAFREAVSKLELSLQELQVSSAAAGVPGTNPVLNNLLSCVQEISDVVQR
# [13] = target: Focal adhesion kinase 1 (Homo sapiens, UniProt Q05397)
# Sequence of Focal adhesion kinase 1 (Q05397 whole entry): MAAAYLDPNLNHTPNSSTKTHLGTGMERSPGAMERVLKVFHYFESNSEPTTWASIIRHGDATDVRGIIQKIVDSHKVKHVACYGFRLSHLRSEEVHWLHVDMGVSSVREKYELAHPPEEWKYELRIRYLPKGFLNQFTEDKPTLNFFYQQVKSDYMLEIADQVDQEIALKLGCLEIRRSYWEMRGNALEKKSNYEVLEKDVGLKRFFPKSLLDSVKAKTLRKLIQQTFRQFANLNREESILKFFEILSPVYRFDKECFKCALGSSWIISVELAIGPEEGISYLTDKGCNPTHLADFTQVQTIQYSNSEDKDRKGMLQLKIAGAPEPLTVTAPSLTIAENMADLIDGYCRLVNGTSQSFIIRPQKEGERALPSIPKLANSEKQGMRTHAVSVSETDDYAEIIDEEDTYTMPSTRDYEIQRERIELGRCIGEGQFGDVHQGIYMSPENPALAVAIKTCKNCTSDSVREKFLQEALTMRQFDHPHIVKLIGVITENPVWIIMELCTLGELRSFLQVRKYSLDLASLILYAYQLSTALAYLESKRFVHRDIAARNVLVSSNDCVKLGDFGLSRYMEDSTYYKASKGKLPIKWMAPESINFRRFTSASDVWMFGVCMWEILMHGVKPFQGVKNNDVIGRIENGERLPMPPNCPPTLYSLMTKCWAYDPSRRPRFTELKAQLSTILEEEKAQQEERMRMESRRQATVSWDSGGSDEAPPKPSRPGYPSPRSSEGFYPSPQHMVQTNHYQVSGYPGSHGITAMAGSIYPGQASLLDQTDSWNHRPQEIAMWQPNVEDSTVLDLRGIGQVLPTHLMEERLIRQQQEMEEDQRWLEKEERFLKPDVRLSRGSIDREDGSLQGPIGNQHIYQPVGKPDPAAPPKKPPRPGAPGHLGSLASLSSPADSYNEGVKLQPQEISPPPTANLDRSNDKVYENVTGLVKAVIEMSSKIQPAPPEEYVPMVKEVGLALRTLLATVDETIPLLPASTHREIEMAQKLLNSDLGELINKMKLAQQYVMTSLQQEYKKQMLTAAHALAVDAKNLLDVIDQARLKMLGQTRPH
# [14] = target: Non-receptor tyrosine-protein kinase TYK2 (Homo sapiens, UniProt P29597); test: Binding affinity to human TYK2; outline: as §1
# [15] = target: Proto-oncogene tyrosine-protein kinase ROS (Homo sapiens, UniProt P08922); test: Binding affinity to human ROS
# Outline: (§2)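 Binding-format assay with kinases screened as phage-display fusion proteins, run without ATP, so it reports binding rather than catalytic activity. Compounds were first screened at a single concentration of 10 µM against a 203-kinase panel, read out as %control. Dissociation constants (Kd) were then determined for selected kinase–compound pairs.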
# [16] = target: Leukocyte tyrosine kinase receptor (Homo sapiens, UniProt P29376); test: Binding affinity to human LTK; outline: as §1
# [17] = target: Ribosomal protein S6 kinase alpha-5 (Homo sapiens, UniProt O75582); test: Binding affinity to human MSK1; outline: as §1
# [18] = target: Serine/threonine-protein kinase BRSK2 (Homo sapiens, UniProt Q8IWQ3); test: Binding affinity to human BRSK2; outline: as §1
# [19] = Binding affinity to human KHS2
# [20] = target: 5'-AMP-activated protein kinase catalytic subunit alpha-1 (Homo sapiens, UniProt Q13131); test: Binding affinity to human AMPKA1; outline: as §1
# [21] = target: Serine/threonine-protein kinase PAK 2 (Homo sapiens, UniProt Q13177); test: Binding affinity to human PAK2; outline: as §1
# [22] = target: Protein-tyrosine kinase 2-beta (Homo sapiens, UniProt Q14289); test: Binding affinity to human PYK2; outline: as §2
# [23] = target: Ribosomal protein S6 kinase alpha-4 (Homo sapiens, UniProt O75676); test: Binding affinity to human MSK2; outline: as §1
# Sequence of Ribosomal protein S6 kinase alpha-4 (O75676 whole entry): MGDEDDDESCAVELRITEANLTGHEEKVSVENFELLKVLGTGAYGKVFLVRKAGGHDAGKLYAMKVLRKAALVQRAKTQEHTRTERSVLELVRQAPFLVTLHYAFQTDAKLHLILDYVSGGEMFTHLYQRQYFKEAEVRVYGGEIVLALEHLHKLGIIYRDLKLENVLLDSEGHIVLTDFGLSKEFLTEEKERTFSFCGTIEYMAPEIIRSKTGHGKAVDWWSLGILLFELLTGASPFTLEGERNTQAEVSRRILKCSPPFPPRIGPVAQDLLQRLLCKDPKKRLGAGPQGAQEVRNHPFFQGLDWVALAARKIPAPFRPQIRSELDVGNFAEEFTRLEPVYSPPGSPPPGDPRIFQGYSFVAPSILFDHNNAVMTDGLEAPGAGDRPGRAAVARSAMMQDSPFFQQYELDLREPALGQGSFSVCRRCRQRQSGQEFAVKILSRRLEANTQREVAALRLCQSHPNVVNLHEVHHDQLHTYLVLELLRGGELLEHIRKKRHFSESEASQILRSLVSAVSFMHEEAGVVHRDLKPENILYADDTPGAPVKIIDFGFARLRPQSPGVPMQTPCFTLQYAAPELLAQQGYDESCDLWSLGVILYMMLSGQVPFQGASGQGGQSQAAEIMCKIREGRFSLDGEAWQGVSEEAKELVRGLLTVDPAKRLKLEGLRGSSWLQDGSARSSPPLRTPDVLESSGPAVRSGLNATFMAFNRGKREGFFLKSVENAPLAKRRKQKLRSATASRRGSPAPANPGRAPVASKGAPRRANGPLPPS
# [24] = target: Ephrin type-A receptor 3 (Homo sapiens, UniProt P29320); test: Binding affinity to human EPHA3; outline: as §1
# [25] = target: Tyrosine-protein kinase FRK (Homo sapiens, UniProt P42685); test: Binding affinity to human FRK; outline: as §1
# [26] = target: Casein kinase I isoform delta (Homo sapiens, UniProt P48730); test: Binding affinity to human CK1delta; outline: as §1
# [27] = target: Casein kinase I isoform gamma-1 (Homo sapiens, UniProt Q9HCP0); test: Binding affinity to human CK1gamma1; outline: as §1
# [28] = target: Dual specificity protein kinase CLK2 (Homo sapiens, UniProt P49760); test: Binding affinity to human CLK2; outline: as §1
smiles,measurement,setting,value
CN(C)c1ccc(-c2cc3ncccc3c(NCCCCN)n2)cc1,Kd,[1],395 nM
same,Kd,[2],623 nM
O=C(Nc1n[nH]c2nc(-c3cccc(O)c3)ccc12)C1CC1,Kd,[3],150 nM
same,Kd,[4],207 nM
same,Kd,[5],> 40 µM
N#Cc1ccc(-c2cnc3[nH]cc(NC(=O)c4cccnc4)c3c2)cc1,Kd,[3],24 nM
same,Kd,[6],596 nM
same,Kd,[7],483 nM
same,Kd,[8],380 nM
same,Kd,[9],160 nM
same,Kd,[10],35 nM
same,Kd,[11],75 nM
c1ccc(-c2n[nH]cc2-c2ccnc3ccccc23)nc1,Kd,[12],1870 nM
CCS(=O)(=O)Nc1ccc2c(c1)/C(=C(/Nc1ccc(CN3CCCCC3)cc1)c1ccccc1)C(=O)N2 [HESPERADIN],Kd,[13],33 nM
same,Kd,[14],75 nM
same,Kd,[15],77 nM
same,Kd,[16],52 nM
same,Kd,[17],31 nM
same,Kd,[18],92 nM
same,Kd,[19],5 nM
same,Kd,[20],19 nM
same,Kd,[21],14 µM
same,Kd,[22],10 nM
same,Kd,[23],94 nM
Cc1ccc(C(=O)Nc2cccc(C(C)(C)C)c2)cc1-c1ccc(C(=O)NCC2CC2)cc1,Kd,[24],122 nM
same,Kd,[25],46 nM
CC(=O)c1c(-c2ccncc2)[nH]c(-c2ccncc2)c1C,Kd,[26],58 nM
same,Kd,[27],59 nM
same,Kd,[28],10 nM
